Results on seven molecules are retold here after ChEMBL document CHEMBL1128239, “Structure-activity relationships of lactone ring-opened analogs of the antimalarial 1,2,4-trioxane artemisinin” (J Med Chem, 1995).

Usually IC50 stands for the concentration at which inhibition is half-maximal. Higher therefore signals weaker potency in that assay. The term ED50 denotes the midpoint of the dose-response relation.

The test system of assay [1] is Plasmodium falciparum. Description: In vitro antimalarial activity against Plasmodium falciparum D6. In kind it is functional, organism-based.
The subject of assay [2] is Plasmodium falciparum. As to the kind of experiment: In vitro antimalarial activity against Plasmodium falciparum W-2. Type of assay: functional, organism-based.
For assay [3], the system named is Mus musculus. Description: In vivo antimalarial activity against Plasmodium berghei. Activity expressed as ED50. In kind it is functional. In outline: (§1)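 Mice infected with drug-sensitive N strain of P. berghei; compound given subcutaneously as a single daily dose for 4 days. ED50 and ED90 reported in mg/kg.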
Assay [4] relates to Mus musculus. As to the kind of experiment: In vivo antimalarial activity against Plasmodium berghei. Activity expressed as ED90. In kind it is functional. In outline: as §1

Molecules are shown by their SMILES. In brackets after ≈: the same amount, converted by molar mass.

As to `CO[C@H]1O[C@@]2(C)CC[C@H]3CCC[C@@H](CCOCc4ccc(-c5ccccc5)cc4)[C@]31OO2`, the IC50 in the assay with Plasmodium falciparum [1] and with Plasmodium falciparum [2] was 6 ng/mL (≈ 0.0137 µM) in each case.

The molecule `CO[C@H]1O[C@@]2(C)CC[C@H]3CCC[C@@H](CCOCc4cc[n+](C)cc4)[C@]31OO2.[I-]` showed an IC50 in the assay on Plasmodium falciparum [2] of 85 ng/mL.

Take `CO[C@H]1O[C@@]2(C)CC[C@H]3CCC[C@@H](CCOCc4ccccn4)[C@]31OO2`: the figures for the IC50 in the assay with Plasmodium falciparum [1] and with Plasmodium falciparum [2] were 18 ng/mL (≈ 0.0495 µM) and 7 ng/mL (≈ 0.0193 µM), respectively.

Take `C[C@H]1[C@H](OC(=O)CCC(=O)[O-])O[C@@H]2O[C@@]3(C)CC[C@H]4[C@H](C)CC[C@@H]1[C@@]24OO3.[Na+]` [SODIUM ARESUNATE]: the 50% effect level in the assay with Mus musculus [3] (ED50) was put at a dose of 1.5 mg/kg. The ED90 in the assay with Mus musculus [4] stood at 4.9 mg/kg.

With `CO[C@H]1O[C@@]2(C)CC[C@H]3CCC[C@@H](CCOCc4ccncc4)[C@]31OO2`, the results for the IC50 in the assay with Plasmodium falciparum [1] and in the assay on Plasmodium falciparum [2] were 10 ng/mL (≈ 0.0275 µM) and 7.5 ng/mL (≈ 0.0206 µM), respectively.

Take `CO[C@H]1O[C@@]2(C)CC[C@H]3CCC[C@@H](CCOCc4ccccc4)[C@]31OO2`: the IC50 in the assay on Plasmodium falciparum [1] was determined as 8 ng/mL (≈ 0.0221 µM); with Plasmodium falciparum [2], 3 ng/mL (≈ 0.00828 µM).

As to `CO[C@H]1O[C@@]2(C)CC[C@H]3CCC[C@@H](CCOCc4ccc(F)cc4)[C@]31OO2`, the IC50 in the assay with Plasmodium falciparum [1] was determined as 3 ng/mL (≈ 0.00789 µM); with Plasmodium falciparum [2], 4.5 ng/mL (≈ 0.0118 µM). In the assay with Mus musculus [3], this molecule yielded an ED50 of 7.6 mg/kg. The molecule further returned an ED90 in the assay with Mus musculus [4] of 13.5 mg/kg.
